Data as given in ChEMBL document CHEMBL1156110, “Novel N-hydroxybenzamide-based HDAC inhibitors with branched CAP group” (Bioorg Med Chem Lett, 2009).
Activity calls are given as the source filed them. The calls are words filed in the database; no cut-off is given here.

Columns and labels:
PC-3 = assay: Antiproliferative activity against human PC3 cells after 48 hrs by MTT assay; type: functional; conditions: PC-3, 48 h
HepG2 = assay: Antiproliferative activity against human HepG2 cells after 48 hrs by MTT assay; type: functional; conditions: HepG2, 48 h
HCT-116 = assay: Antiproliferative activity against human HCT116 cells after 48 hrs by MTT assay; type: functional; conditions: HCT-116, 48 h
[1] = Inhibition of HDAC
A549 = assay: Antiproliferative activity against human A549 cells after 48 hrs by MTT assay; type: functional; conditions: A549, 48 h
Histone deacetylase 4 = Histone deacetylase 4 (Homo sapiens, UniProt P56524); assay: Inhibition of human recombinant his tagged HDAC4 expressed in baculovirus
Chain of Histone deacetylase 4 (P56524 whole entry): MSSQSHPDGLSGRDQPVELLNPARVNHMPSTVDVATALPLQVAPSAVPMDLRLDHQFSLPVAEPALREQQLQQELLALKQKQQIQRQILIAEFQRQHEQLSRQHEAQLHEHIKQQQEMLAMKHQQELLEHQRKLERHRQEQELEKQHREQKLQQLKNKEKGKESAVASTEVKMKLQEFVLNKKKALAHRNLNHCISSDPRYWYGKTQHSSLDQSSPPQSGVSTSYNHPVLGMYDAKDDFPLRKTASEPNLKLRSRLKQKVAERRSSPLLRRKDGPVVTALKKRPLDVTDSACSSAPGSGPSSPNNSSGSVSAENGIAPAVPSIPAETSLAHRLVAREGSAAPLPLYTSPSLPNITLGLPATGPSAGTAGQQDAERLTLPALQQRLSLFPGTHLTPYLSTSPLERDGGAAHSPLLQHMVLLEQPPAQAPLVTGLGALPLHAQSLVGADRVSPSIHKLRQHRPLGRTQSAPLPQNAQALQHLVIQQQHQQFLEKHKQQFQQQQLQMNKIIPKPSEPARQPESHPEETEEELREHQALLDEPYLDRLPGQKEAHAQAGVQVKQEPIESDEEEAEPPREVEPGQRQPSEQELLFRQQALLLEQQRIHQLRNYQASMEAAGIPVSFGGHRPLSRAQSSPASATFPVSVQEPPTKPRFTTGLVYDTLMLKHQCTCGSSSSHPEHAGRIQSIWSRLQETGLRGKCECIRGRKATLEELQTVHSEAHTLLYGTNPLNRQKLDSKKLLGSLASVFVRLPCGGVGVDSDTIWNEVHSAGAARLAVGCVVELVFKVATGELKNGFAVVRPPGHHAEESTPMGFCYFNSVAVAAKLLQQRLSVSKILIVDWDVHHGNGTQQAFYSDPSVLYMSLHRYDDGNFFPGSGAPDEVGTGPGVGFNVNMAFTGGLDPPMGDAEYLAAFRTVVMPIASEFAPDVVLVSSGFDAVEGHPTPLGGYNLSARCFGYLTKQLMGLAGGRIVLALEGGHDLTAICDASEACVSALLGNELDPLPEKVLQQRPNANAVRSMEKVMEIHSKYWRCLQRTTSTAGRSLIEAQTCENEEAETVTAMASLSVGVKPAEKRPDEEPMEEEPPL

U-937 [2] = assay: Induction of granulocytic differentiation in human U937 cells assessed as CD11c positive PI negative cells at 5 uM after 30 hrs by FACS; type: functional, cell-based
Procedure, shortened: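 U937 human leukemia cells treated 30 h at 5 µM; differentiation scored by FACS as the percentage of CD11c-positive, PI-negative cells; values are the mean of four independent replicates.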

U-937 [3] = assay: Induction of apoptosis in human U937 cells at 5 uM after 30 hrs by propidium iodide and annexin V staining; type: functional, cell-based
U-937 [4] = assay: Induction of p21WAF1/CIP1 expression in human U937 cells at 5 uM after 24 hrs by Western blot; type: functional, cell-based
[5] = biological target: T1, Protein deacetylase HDAC6 (Homo sapiens) (UniProt Q9UBN7); assay: Inhibition of HDAC6 in human U937 cells assessed as alpha-tubulin acetylation at 5 uM after 24 hrs by Western blot; type: cell-based; conditions: U-937
T1 sequence (whole entry): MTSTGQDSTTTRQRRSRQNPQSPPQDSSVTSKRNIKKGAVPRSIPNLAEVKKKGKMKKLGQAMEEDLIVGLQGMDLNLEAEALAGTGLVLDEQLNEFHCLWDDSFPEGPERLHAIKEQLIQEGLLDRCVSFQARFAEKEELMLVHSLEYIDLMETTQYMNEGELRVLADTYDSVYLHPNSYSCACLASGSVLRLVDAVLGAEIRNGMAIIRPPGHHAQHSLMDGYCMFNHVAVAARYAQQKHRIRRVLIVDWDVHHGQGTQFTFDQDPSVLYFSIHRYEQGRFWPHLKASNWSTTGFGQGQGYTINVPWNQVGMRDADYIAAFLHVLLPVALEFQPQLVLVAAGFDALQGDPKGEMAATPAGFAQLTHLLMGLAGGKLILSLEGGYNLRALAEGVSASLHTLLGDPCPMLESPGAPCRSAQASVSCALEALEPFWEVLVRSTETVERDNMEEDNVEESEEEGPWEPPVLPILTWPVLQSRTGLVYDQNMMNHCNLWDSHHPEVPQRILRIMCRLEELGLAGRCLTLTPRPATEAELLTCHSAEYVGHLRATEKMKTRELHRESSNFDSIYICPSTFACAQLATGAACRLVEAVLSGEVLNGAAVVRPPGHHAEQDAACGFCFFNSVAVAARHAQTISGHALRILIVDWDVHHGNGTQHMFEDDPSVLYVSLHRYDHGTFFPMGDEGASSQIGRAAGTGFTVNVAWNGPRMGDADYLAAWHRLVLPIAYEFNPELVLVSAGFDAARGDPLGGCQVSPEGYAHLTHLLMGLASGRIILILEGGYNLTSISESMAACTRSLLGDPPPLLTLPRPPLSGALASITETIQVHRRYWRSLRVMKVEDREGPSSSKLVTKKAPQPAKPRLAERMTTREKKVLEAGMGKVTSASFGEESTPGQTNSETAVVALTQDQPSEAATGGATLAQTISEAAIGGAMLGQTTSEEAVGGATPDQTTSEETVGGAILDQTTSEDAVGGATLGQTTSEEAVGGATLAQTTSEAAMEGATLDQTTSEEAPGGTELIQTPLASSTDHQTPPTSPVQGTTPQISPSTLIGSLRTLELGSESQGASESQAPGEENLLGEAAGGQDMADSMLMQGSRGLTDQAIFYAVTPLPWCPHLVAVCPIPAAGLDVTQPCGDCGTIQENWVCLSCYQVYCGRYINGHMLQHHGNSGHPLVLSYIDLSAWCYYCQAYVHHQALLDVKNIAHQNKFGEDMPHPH
Procedure, shortened: (§1)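 Human leukemia U937 cells exposed to 5 µM for 24 h. Acetyl-histone H3 was read by Western blot as a class I HDAC marker, and acetyl-α-tubulin as an HDAC6 marker.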

Histone deacetylase 1 = Histone deacetylase 1 (Homo sapiens, UniProt Q13547); assay: Inhibition of human recombinant HDAC1 expressed in baculovirus
Chain of Histone deacetylase 1 (Q13547 whole entry): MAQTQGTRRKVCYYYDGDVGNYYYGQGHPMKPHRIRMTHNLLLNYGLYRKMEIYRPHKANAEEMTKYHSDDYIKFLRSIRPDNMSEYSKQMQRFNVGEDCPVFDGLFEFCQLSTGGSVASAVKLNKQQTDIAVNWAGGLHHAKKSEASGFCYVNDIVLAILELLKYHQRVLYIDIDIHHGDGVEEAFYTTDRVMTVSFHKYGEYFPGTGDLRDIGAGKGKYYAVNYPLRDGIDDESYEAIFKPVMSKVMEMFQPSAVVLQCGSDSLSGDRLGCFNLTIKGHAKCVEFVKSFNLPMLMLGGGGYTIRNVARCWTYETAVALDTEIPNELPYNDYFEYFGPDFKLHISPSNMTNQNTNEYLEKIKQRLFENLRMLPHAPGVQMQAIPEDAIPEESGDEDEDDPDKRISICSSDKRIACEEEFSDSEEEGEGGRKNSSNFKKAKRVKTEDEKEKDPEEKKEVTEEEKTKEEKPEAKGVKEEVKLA

U-937 [6] = assay: Cell cycle arrest in human U937 cells assessed as accumulation at G1 phase at 5 uM after 30 hrs by FACS; type: functional, cell-based
[7] = biological target: Histone deacetylase (Homo sapiens) (UniProt Q13547+O15379+Q9UBN7+Q92769+Q9UQL6+Q8WUI4+Q9BY41+Q96DB2+P56524+Q9UKV0+Q969S8); assay: Inhibition of HDAC in human U937 cells assessed as histone H3 acetylation at 5 uM after 24 hrs by Western blot; type: cell-based; conditions: U-937; procedure, shortened: as §1
U-937 [8] = assay: Cell cycle arrest in human U937 cells assessed as accumulation at S phase at 5 uM after 30 hrs by FACS; type: functional, cell-based

With `CCCCCN(Cc1ccc(C(=O)NO)cc1)c1ncc(-c2ccc(C)cc2)s1` the GI50 (PC-3) was 5.06 µM, the GI50 (HepG2) was 7.02 µM and the GI50 (HCT-116) was 23.3 µM. The IC50 [1] was 4.33 µM and the GI50 (A549) was 9.14 µM.
With `CCCCCCN(Cc1ccc(C(=O)NO)cc1)c1ncc(-c2ccc(C)cc2)s1` the GI50 (PC-3) was 5.27 µM, the GI50 (HepG2) was 7.42 µM and the GI50 (HCT-116) was 4.85 µM. For the same compound, the IC50 [1] was 2.79 µM and the GI50 (A549) was 3.71 µM.
In the case of `Cc1ccc(OCCN(Cc2ccc(C(=O)NO)cc2)c2ncc(-c3ccc(C)cc3)s2)cc1`, the IC50 (Histone deacetylase 4) is reported as over 50 µM, the GI50 (PC-3) is reported as 5.57 µM and the GI50 (HepG2) is reported as 11.5 µM. The Activity (U-937 [2]) was “Active”, the GI50 (HCT-116) was 17.3 µM and the IC50 [1] was 0.101 µM. For the same compound, the Activity (U-937 [3]) was “Active”, the Activity (U-937 [4]) was “Active” and the inhibition [5] was “Active”. The IC50 (Histone deacetylase 1) was 1.05 µM, the Activity (U-937 [6]) was “Active” and the GI50 (A549) was 11.2 µM. For the same compound, the inhibition [7] was “Active”.
Work on `Cc1ccc(-c2cnc(N(CCCOc3ccccc3)Cc3ccc(C(=O)NO)cc3)s2)cc1` yielded a GI50 (PC-3) of 17.5 µM, a GI50 (HepG2) of 23.4 µM and a GI50 (HCT-116) of 4.14 µM. For the same compound, the IC50 [1] was 0.195 µM, the Activity (U-937 [4]) was “Active” and the inhibition [5] was “Active”. For the same compound, the Activity (U-937 [6]) was “Active”, the GI50 (A549) was 2.53 µM and the inhibition [7] was “Active”.
In the case of `Cc1ccc(OCCCCN(Cc2ccc(C(=O)NO)cc2)c2ncc(-c3ccc(C)cc3)s2)cc1`, the GI50 (PC-3) is reported as 1.22 µM, the GI50 (HepG2) is reported as 11 µM and the Activity (U-937 [2]) is reported as “Active”. For the same compound, the Activity (U-937 [8]) was “Active”, the GI50 (HCT-116) was 0.58 µM and the IC50 [1] was 1.67 µM. For the same compound, the Activity (U-937 [3]) was “Active” and the GI50 (A549) was 8.63 µM.
Compound `O=C(CCCCCCC(=O)Nc1ccccc1)NO` [VORINOSTAT] has a GI50 (PC-3) of 8.17 µM, a GI50 (HepG2) of 63.5 µM and a GI50 (HCT-116) of 2.69 µM. It also gave an IC50 [1] of 0.053 µM and a GI50 (A549) of over 200 µM.
`CCCCN(Cc1ccc(C(=O)NO)cc1)c1ncc(-c2ccc(C)cc2)s1` gave a GI50 (PC-3) of 6.41 µM, a GI50 (HepG2) of 4.3 µM and a GI50 (HCT-116) of 8.78 µM. For the same compound, the IC50 [1] was 1.35 µM and the GI50 (A549) was 4.78 µM.
With `Cc1ccc(-c2cnc(N(Cc3ccc(C(=O)NO)cc3)CC(C)C)s2)cc1` the GI50 (PC-3) was 9.34 µM, the GI50 (HepG2) was 7.42 µM and the GI50 (HCT-116) was 5.9 µM. For the same compound, the IC50 [1] was 0.494 µM and the GI50 (A549) was 20.4 µM.
For `CCCCCCCCN(Cc1ccc(C(=O)NO)cc1)c1ncc(-c2ccc(C)cc2)s1`, the GI50 (PC-3) was 13.3 µM, the GI50 (HepG2) was 8.76 µM and the GI50 (HCT-116) was 6.5 µM. The IC50 [1] was 1.59 µM and the GI50 (A549) was 4.63 µM.
`Cc1ccc(-c2cnc(N(Cc3ccc(C(=O)NO)cc3)C(C)C)s2)cc1` gave a GI50 (PC-3) of 1.15 µM, a GI50 (HepG2) of 2.18 µM and a GI50 (HCT-116) of 7.8 µM. The IC50 [1] was 0.168 µM and the GI50 (A549) was 3.83 µM.
Work on `CCN(Cc1ccc(C(=O)NO)cc1)c1ncc(-c2ccc(C)cc2)s1` yielded a GI50 (PC-3) of 10.3 µM, a GI50 (HepG2) of 1.12 µM and a GI50 (HCT-116) of 6.87 µM. For the same compound, the IC50 [1] was 0.054 µM and the GI50 (A549) was 2.7 µM.
`Cc1ccc(OCCCN(Cc2ccc(C(=O)NO)cc2)c2ncc(-c3ccc(C)cc3)s2)cc1` gave a GI50 (PC-3) of 9.33 µM, a GI50 (HepG2) of 12.2 µM and a GI50 (HCT-116) of 12.6 µM. The IC50 [1] was 1.07 µM, the Activity (U-937 [4]) was “Active” and the inhibition [5] was “Active”. For the same compound, the Activity (U-937 [6]) was “Active”, the GI50 (A549) was 32.5 µM and the inhibition [7] was “Active”.
For `CCCN(Cc1ccc(C(=O)NO)cc1)c1ncc(-c2ccc(C)cc2)s1`, the GI50 (PC-3) was 9.16 µM, the GI50 (HepG2) was 2.55 µM and the GI50 (HCT-116) was 5.8 µM. The IC50 [1] was 0.052 µM and the GI50 (A549) was 3.31 µM.
`Cc1ccc(-c2cnc(N(Cc3ccccc3)Cc3ccc(C(=O)NO)cc3)s2)cc1` gave a GI50 (PC-3) of 10.3 µM, a GI50 (HepG2) of 34 µM and a GI50 (HCT-116) of 48.8 µM. It also gave an IC50 [1] of 3.11 µM and a GI50 (A549) of 4.41 µM.
Compound `Cc1ccc(-c2cnc(N(CCCCOc3ccccc3)Cc3ccc(C(=O)NO)cc3)s2)cc1` has a GI50 (PC-3) of 10.3 µM, a GI50 (HepG2) of 16.6 µM and a GI50 (HCT-116) of 0.68 µM. The IC50 [1] was 0.057 µM, the inhibition [5] was “Active” and the Activity (U-937 [6]) was “Active”. The GI50 (A549) was 14.2 µM and the inhibition [7] was “Active”.
In the case of `Cc1ccc(-c2cnc(N(CCOc3ccccc3)Cc3ccc(C(=O)NO)cc3)s2)cc1`, the IC50 (Histone deacetylase 4) is reported as over 50 µM, the GI50 (PC-3) is reported as 7.86 µM and the GI50 (HepG2) is reported as 12 µM. For the same compound, the Activity (U-937 [2]) was “Active”, the GI50 (HCT-116) was 8.81 µM and the IC50 [1] was 0.041 µM. For the same compound, the Activity (U-937 [3]) was “Active”, the Activity (U-937 [4]) was “Active” and the inhibition [5] was “inactive”. The IC50 (Histone deacetylase 1) was 2.3 µM, the Activity (U-937 [6]) was “Active” and the GI50 (A549) was 14 µM. The inhibition [7] was “Active”.
